The target of test [1] is PKM2 (Homo sapiens, UniProt P14618). Description: MIDAS protein-metabolite interaction screen. The format is binding. The settings on record: significant PMI Q < 0.01. In outline:
(§1)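 Purified protein is separated from a defined metabolite library by a semipermeable dialysis membrane that passes metabolites but not protein, then incubated to relative equilibrium. Protein is denatured and removed. Metabolites in both chambers are quantified by flow injection analysis–MS, with methods optimized for each pool. The between-chamber fold change is normalized and corrected for nonspecific interactions.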

Test [2] has as its target glucose-6-phosphate isomerase (GPI) (Homo sapiens, UniProt P06744). Description: MIDAS protein-metabolite interaction screen. The format is binding. The settings on record: significant PMI Q < 0.01. In outline:
as §1

Test [3] deals with T1, LDHB (Homo sapiens, UniProt P07195). Put plainly: LDH enzyme activity assay. The test is classed as biochemical. The settings on record: in vitro. In outline: (§2)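 LDH isoform activity measured in vitro with test metabolites (adenosine nucleotides, CoA and acyl-CoAs) over a concentration range. IC50 is derived from the inhibition curves. Mode of inhibition is assessed against NAD and lactate.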
T1 sequence (P07195 whole entry, canonical isoform): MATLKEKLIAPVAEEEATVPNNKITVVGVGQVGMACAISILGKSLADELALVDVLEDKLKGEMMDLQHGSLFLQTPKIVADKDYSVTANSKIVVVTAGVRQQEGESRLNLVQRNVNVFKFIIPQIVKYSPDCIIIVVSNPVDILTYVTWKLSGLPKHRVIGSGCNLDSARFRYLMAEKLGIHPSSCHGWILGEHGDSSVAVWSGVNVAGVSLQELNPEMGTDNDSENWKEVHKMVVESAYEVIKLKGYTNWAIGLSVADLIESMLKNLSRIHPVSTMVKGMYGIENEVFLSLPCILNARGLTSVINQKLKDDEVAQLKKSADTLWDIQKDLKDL

Test [4] has as its target T2, LDHA (Homo sapiens, UniProt P00338). Put plainly: LDH enzyme activity assay. The format is biochemical. Conditions: for inhibition of LDHA enzyme activity: in vitro; for mode of LDHA inhibition: with respect to NAD and lactate. In outline:
as §2

The target in test [5] is T3, CASTOR1 (Homo sapiens, UniProt Q8WTX7).
T3 sequence (Q8WTX7 1-329): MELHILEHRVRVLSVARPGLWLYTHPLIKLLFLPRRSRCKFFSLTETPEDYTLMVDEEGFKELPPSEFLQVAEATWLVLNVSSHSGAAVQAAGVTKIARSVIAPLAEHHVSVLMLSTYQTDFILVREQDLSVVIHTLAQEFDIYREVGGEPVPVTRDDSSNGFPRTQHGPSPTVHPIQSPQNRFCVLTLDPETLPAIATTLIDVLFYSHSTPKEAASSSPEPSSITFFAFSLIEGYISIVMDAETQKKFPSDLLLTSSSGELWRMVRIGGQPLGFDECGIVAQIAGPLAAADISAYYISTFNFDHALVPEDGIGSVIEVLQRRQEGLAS
Put plainly: MIDAS. The test is classed as binding. Conditions: significant PMI Q < 0.01. The method in brief: as §1

Test [6] concerns the target T2, LDHA. Put plainly: Differential scanning fluorimetry. The test is classed as binding. For orientation: In DSF a fluorescence change marks the thermal transition of the protein.
Test [7] deals with T1, LDHB. Description: Differential scanning fluorimetry. The test is classed as binding.
Test [8] concerns the target T4, fumarase (Homo sapiens, UniProt P07954).
T4 sequence (P07954 45-510): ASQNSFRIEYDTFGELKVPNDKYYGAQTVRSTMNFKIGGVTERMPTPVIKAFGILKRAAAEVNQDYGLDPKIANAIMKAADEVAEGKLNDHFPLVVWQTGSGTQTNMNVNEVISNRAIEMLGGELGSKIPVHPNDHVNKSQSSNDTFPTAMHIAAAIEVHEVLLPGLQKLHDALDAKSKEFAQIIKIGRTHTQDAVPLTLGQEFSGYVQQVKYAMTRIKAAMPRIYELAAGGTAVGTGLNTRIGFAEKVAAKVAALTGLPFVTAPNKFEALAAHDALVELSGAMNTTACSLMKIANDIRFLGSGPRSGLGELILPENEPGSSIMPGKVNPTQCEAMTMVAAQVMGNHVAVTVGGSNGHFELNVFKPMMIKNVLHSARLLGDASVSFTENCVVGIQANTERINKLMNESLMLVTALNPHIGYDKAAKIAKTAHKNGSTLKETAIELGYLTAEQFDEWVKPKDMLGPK
Description: Differential scanning fluorimetry. The settings on record: read-out: apparent dissociation constant (Kd app); DSF, fumarase. The format is binding.

Test [9] has as its target T5, FBP1 (Homo sapiens, UniProt P09467).
T5 sequence (P09467 1-338): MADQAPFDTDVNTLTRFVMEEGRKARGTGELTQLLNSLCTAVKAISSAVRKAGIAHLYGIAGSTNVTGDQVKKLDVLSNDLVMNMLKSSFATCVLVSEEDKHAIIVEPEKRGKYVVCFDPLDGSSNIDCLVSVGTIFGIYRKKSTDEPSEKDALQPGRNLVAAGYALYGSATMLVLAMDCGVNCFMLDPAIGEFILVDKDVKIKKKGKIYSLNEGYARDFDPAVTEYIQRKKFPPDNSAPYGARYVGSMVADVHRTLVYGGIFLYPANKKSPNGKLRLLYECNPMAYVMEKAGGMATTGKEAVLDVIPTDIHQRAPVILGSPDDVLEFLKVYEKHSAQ
Description: MIDAS protein-metabolite interaction screen. The format is binding. Conditions: significant PMI Q < 0.01. The method in brief: as §1

In test [10] the target is T6, FBP2 (Homo sapiens, UniProt O00757).
T6 sequence (O00757 1-339): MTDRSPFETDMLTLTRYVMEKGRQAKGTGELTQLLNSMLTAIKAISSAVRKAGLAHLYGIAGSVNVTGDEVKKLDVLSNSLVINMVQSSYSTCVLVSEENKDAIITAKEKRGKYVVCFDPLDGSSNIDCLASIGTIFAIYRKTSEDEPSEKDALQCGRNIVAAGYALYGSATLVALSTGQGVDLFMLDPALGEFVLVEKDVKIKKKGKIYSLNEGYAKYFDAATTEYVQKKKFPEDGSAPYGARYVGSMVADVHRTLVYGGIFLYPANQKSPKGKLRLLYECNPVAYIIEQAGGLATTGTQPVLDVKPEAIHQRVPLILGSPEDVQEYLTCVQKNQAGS
Put plainly: MIDAS protein-metabolite interaction screen. The settings on record: significant PMI Q < 0.01. The format is binding. The method in brief:
as §1

Test [11] addresses T7, Sestrin2 (Homo sapiens, UniProt P58004).
T7 sequence (P58004 1-480): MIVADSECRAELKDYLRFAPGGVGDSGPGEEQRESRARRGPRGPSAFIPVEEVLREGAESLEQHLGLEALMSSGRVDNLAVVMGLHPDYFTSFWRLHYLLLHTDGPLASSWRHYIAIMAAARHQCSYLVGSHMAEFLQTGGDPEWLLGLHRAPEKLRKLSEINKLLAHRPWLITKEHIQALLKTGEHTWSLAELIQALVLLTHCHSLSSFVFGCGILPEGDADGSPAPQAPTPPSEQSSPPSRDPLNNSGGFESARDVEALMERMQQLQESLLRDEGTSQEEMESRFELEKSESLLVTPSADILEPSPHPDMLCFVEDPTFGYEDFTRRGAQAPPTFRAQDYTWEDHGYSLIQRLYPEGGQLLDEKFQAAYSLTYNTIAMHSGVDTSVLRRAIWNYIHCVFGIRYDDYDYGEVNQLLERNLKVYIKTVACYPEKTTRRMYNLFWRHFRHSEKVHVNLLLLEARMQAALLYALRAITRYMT
Description: MIDAS protein-metabolite interaction screen. The test is classed as binding. Conditions: significant PMI Q < 0.01. In outline: as §1

The target of test [12] is T1, LDHB. Description: Binding to palmitoyl-CoA immobilized on agarose beads. The method in brief: (§3)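 Pull-down of LDH protein on palmitoyl-CoA immobilized on agarose beads. Competition with free palmitoyl-CoA, with buffer alone or acetyl-CoA as comparators.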
Test [13] has as its target T2, LDHA. The description is as above. The method in brief:
as §3

Test [14] concerns the target T8, phosphofructokinase (PFKP) (Homo sapiens, UniProt Q01813).
T8 sequence (Q01813 1-784): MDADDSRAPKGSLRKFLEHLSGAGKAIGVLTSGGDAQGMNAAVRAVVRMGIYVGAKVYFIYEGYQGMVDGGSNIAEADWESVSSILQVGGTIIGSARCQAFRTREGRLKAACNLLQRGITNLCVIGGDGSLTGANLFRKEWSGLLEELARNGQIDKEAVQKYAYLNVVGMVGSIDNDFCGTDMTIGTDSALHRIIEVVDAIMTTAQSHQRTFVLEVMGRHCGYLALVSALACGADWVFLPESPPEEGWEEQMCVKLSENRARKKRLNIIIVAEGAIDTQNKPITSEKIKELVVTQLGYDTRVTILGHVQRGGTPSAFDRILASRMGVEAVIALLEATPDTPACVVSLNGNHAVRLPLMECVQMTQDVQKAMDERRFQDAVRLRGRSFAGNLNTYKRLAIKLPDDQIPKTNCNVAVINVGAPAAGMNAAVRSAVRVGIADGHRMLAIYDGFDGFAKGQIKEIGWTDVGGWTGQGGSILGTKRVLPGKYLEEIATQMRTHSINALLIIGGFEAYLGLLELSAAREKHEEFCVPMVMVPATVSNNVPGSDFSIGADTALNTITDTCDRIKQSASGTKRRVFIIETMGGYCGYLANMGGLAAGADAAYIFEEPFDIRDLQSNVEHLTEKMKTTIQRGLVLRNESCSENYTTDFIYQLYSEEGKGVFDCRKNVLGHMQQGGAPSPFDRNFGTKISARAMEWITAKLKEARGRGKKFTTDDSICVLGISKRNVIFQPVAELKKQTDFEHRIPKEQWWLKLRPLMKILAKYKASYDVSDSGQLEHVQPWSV
Description: MIDAS protein-metabolite interaction screen. The format is binding. The settings on record: significant PMI Q < 0.01. In outline: as §1

Structures are written as SMILES.

PKM2, sequence (P14618 whole entry): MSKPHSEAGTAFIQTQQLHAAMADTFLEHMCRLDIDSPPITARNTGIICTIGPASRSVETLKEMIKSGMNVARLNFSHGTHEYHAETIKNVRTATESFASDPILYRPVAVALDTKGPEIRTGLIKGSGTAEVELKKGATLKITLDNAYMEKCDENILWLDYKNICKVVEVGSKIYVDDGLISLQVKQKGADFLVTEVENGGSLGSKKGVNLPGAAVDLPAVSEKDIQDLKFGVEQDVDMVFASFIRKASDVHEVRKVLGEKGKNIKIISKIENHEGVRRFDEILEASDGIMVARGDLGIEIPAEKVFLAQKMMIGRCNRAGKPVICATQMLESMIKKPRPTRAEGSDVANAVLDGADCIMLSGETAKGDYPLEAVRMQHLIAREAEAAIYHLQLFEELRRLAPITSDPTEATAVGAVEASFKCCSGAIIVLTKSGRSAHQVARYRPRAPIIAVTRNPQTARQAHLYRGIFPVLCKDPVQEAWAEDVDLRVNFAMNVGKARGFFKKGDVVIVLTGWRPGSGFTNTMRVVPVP

Regarding `CN1c2c(nc(N)[nH]c2=O)NCC1CNc1ccc(C(=O)N[C@@H](CCC(=O)O)C(=O)O)cc1` (some centres unmarked) [5-MTHF, 5-methyltetrahydrofolate], the MIDAS protein-metabolite interaction result in test [1] is listed as “interacted”.
As to `O=C(CO)[C@@H](O)[C@H](O)[C@H](O)COP(=O)(O)O` [fructose-6-phosphate], the MIDAS protein-metabolite interaction entry in test [2] is reported as “interacted”.
Turning to `Nc1ncnc2c1ncn2[C@@H]1O[C@H](COP(=O)(O)OP(=O)(O)O)[C@@H](O)[C@H]1O` [ADP, adenosine diphosphate], the “inhibition of LDHB enzyme activity” value in test [3] is given as “only at supraphysiological concentrations”. Further, in [4], the “inhibition of LDHA enzyme activity” value is “only at supraphysiological concentrations”.
Take `N=C(N)NCCC[C@H](N)C(=O)O` [arginine]: the MIDAS protein-metabolite interaction entry in test [5] was “most enriched interactors”.
Consider `Nc1ncnc2c1ncn2[C@@H]1O[C@H](COP(=O)(O)OP(=O)(O)OP(=O)(O)O)[C@@H](O)[C@H]1O` [ATP, adenosine triphosphate], for which the “inhibition of LDHB enzyme activity” value in test [3] is on record as “inhibited only the LDHA isoform”. Moreover, the Kd in test [6] stood at 636 µM; in test [7], 697 µM. The “mode of LDHA inhibition” value in test [4] is listed as “competitive”.
Consider `O=C(O)/C=C/C(=O)O` [fumarate], for which, in [8], the Kd stood at 3870 µM.
As to `N[C@H]1C(O)O[C@H](COP(=O)(O)O)[C@@H](O)[C@@H]1O` (some centres unmarked) [glucosamine-6-phosphate], the values for the MIDAS protein-metabolite interaction result in [9] and in [10] were “showed an interaction” and “only FBP1 showed an interaction”, respectively.
For the molecule `NCCCCCN` [cadaverine], the MIDAS protein-metabolite interaction result in test [11] and in test [5] was “bind” each time.
With `N[C@@H](Cc1cc(I)c(O)c(I)c1)C(=O)O` [3,5-diiodo-L-tyrosine], the MIDAS protein-metabolite interaction entry in test [1] is on record as “interacted”.
Turning to `CCCCCCCCCCCCCCCC(=O)SCCNC(=O)CCNC(=O)[C@H](O)C(C)(C)COP(=O)(O)OP(=O)(O)OC[C@H]1O[C@@H](n2cnc3c(N)ncnc32)[C@H](O)[C@@H]1OP(=O)(O)O` [C16:0-CoA, palmitoyl-CoA], the “protein species induced in DSF assay” value is “thermolabile species” in test [6] (LDHA, low-micromolar concentrations of ligand) and “thermostable species” in [7] (LDHB, low-micromolar concentrations of ligand). In addition, the “disruption of protein binding to immobilized palmitoyl-CoA by free competitor” value in [12] (agarose beads) and in test [13] (agarose beads) was “disrupted” each time. Also, the “affinity of direct interaction” value in test [12] (from DSF and bead binding) was “low-micromolar affinity”; in [13] (from DSF and bead binding), “low-micromolar affinity”. For the same molecule, the IC50 in test [4] (LDHA enzyme activity, acyl-CoAs) was ~1 µM. The “mode of LDHA inhibition” value in test [4] was “noncompetitive”.
On to `O=C[C@H](O)[C@@H](O)[C@H](O)[C@H](O)COP(=O)(O)O` [glucose-6-phosphate], for which, in test [2], the MIDAS protein-metabolite interaction entry is reported as “interacted”.
In the case of `NCCCCN=C(N)N` [agmatine], the MIDAS protein-metabolite interaction entry in test [11] and in [5] was “bind” throughout.
For the molecule `Nc1ncnc2c1ncn2[C@@H]1O[C@H](COP(=O)(O)O)[C@@H](O)[C@H]1O` [AMP, adenosine monophosphate], the “inhibition of LDHB enzyme activity” value in test [3] was “only at supraphysiological concentrations”. For the same molecule, the “inhibition of LDHA enzyme activity” value in [4] is on record as “only at supraphysiological concentrations”.
Regarding `Nc1nc2c(ncn2[C@@H]2O[C@H](COP(=O)(O)OP(=O)(O)O)[C@@H](O)[C@H]2O)c(=O)[nH]1` [GDP, guanosine diphosphate], the MIDAS protein-metabolite interaction entry in [1] is on record as “interacted”.
With `NCCCN` [1,3-diaminopropane], the MIDAS protein-metabolite interaction result in test [11] and in [5] was “bind” each time.
`O=C(CO)[C@@H](O)[C@H](O)[C@H](O)[C@H](O)COP(=O)(O)O` [sedoheptulose-7-phosphate]: the MIDAS protein-metabolite interaction entry in [14] was “interacted”.
Regarding `O=P(O)(O)OC[C@H]1O[C@H](OP(=O)(O)OP(=O)(O)O)[C@H](O)[C@@H]1O` [PRPP, 5-phospho-D-ribose 1-diphosphate], the MIDAS protein-metabolite interaction result in test [9] and in test [10] was “interacted” in each case.
On to `O=C(COP(=O)(O)O)[C@@H](O)[C@H](O)[C@H](O)COP(=O)(O)O` [fructose 1,6-bisphosphate], for which, in test [14], the MIDAS protein-metabolite interaction result is recorded as “interacted”.

What is called IC50 is the concentration that inhibits the measured activity by half. Low readings indicate greater potency in that assay, high ones weaker potency in that assay.

These data come from PMC10262665 (Science (New York, N.Y.), 2023).
